Laboratory results as given in ChEMBL document CHEMBL4725329, “Anti-proliferative potential of triphenyl substituted pyrimidines against MDA-MB-231, HCT-116 and HT-29 cancer cell lines” (Bioorg Med Chem Lett, 2020).

Experiments:
HCT-116 [1] = assay: Antiproliferative activity against human HCT-116 cells assessed as inhibition of cell proliferation measured after 48 hrs by MTT assay; assay type: functional, cell-based; conditions: HCT-116, 48 h
Procedure, shortened: (§1)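 Cells were exposed to test compounds at 1, 5, 10 and 25 µM for 48 h, with each concentration run in triplicate. Untreated cells served as control. Cell viability was measured and IC₅₀ values were derived as mean ± SD of three independent experiments.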

MDA-MB-231 = assay: Antiproliferative activity against human MDA-MB-231 cells assessed as inhibition of cell proliferation measured after 48 hrs by MTT assay; assay type: functional, cell-based; conditions: MDA-MB-231, 48 h; procedure, shortened: as §1
HT-29 = assay: Antiproliferative activity against human HT-29 cells assessed as inhibition of cell proliferation measured after 48 hrs by MTT assay; assay type: functional, cell-based; conditions: HT-29, 48 h; procedure, shortened: as §1
Tubulin (Homo sapiens) [2] = target: T1, Tubulin (Homo sapiens) (UniProt P68371+Q9H4B7+P0DPH7+P68366+Q13509+Q71U36+P04350+Q3ZCM7+P07437+P68363+Q9BQE3+Q6PEY2+Q13885+Q9BVA1+Q9BUF5); assay: Inhibition of tubulin polymerization in human HCT-116 cells assessed as cell cycle arrest at G2/M phase at 12.5 uM measured after 24 hrs by propidium iodide staining based analysis; design: scale not given: the % may be the effect or the level left
HCT-116 [3] = assay: Induction of apoptosis in human HCT-116 cells assessed as necrotic cells at 5 uM measured after 24 hrs by annexin-V/FITC staining based flow cytometry analysis (reference value: 0.2 %); assay type: functional
HCT-116 [4] = assay: Induction of apoptosis in human HCT-116 cells assessed as live cells at 5 uM measured after 24 hrs by annexin-V/FITC staining based flow cytometry analysis (reference value: 97.1 %); assay type: functional
Tubulin (Homo sapiens) [5] = target: T1, Tubulin (Homo sapiens); assay: Inhibition of tubulin polymerization in human HCT-116 cells assessed as cell cycle arrest at G1/G0 phase at 12.5 uM measured after 24 hrs by propidium iodide staining based analysis; design: scale not given: the % may be the effect or the level left
HCT-116 [6] = assay: Induction of apoptosis in human HCT-116 cells assessed as late apoptotic cells at 5 uM measured after 24 hrs by annexin-V/FITC staining based flow cytometry analysis (reference value: 2.4 %); assay type: functional
HCT-116 [7] = assay: Induction of apoptosis in human HCT-116 cells assessed as early apoptotic cells at 5 uM measured after 24 hrs by annexin-V/FITC staining based flow cytometry analysis (reference value: 0.3 %); assay type: functional

Row | Structure (SMILES) | IC50 (HCT-116 [1]) | IC50 (MDA-MB-231) | IC50 (HT-29) | Activity (Tubulin (Homo sapiens) [2]) | Activity (Tubulin (Homo sapiens) [5]) | Activity (HCT-116 [3]) | Activity (HCT-116 [4]) | Activity (HCT-116 [6]) | Activity (HCT-116 [7])
1 | COc1cc(-c2cc(-c3cccc(O)c3)nc(-c3ccccc3)n2)cc(OC)c1OC | 20.4 µM | 1.99 µM | > 25 µM |  |  |  |  |  | 
2 | COc1cc(-c2cc(-c3cccs3)nc(-c3ccccc3)n2)cc(OC)c1OC | 17 µM | 5.11 µM | > 25 µM |  |  |  |  |  | 
3 | COc1cc2c(c(OC)c1OC)-c1ccc(OC)c(=O)cc1[C@@H](NC(C)=O)CC2 [COLCHICINE] | 5.13 µM | 0.93 µM | 5.19 µM |  |  | 2.9% | 38.8% | 56.4% | 1.9%
4 | COc1cc(-c2cc(-c3ccc(N)cc3)nc(-c3ccccc3)n2)cc(OC)c1OC | 12.3 µM | 1.01 µM | > 25 µM |  |  |  |  |  | 
5 | COc1cc(-c2cc(-c3ccc(C)cc3)nc(-c3ccccc3)n2)cc(OC)c1OC | 15.7 µM | 5.11 µM | > 25 µM |  |  |  |  |  | 
6 | COc1ccc(-c2cc(-c3cc(OC)c(OC)c(OC)c3)nc(-c3ccccc3)n2)c(OC)c1 | > 25 µM | 1.44 µM | > 25 µM |  |  |  |  |  | 
7 | COc1cc(-c2cc(-c3cccc([N+](=O)[O-])c3)nc(-c3ccccc3)n2)cc(OC)c1OC | > 25 µM | 2.44 µM | > 25 µM |  |  |  |  |  | 

Further compounds by falling IC50 (HCT-116 [1]), results first:

Row | IC50 (HCT-116 [1]) | IC50 (MDA-MB-231) | IC50 (HT-29) | Activity (Tubulin (Homo sapiens) [2]) | Activity (Tubulin (Homo sapiens) [5]) | Structure (SMILES) | Activity (HCT-116 [3]) | Activity (HCT-116 [4]) | Activity (HCT-116 [6]) | Activity (HCT-116 [7])
8 | 11.8 µM | 1.6 µM | 11.3 µM |  |  | COc1cc(-c2cc(-c3ccc(O)cc3)nc(-c3ccccc3)n2)cc(OC)c1OC |  |  |  | 
9 | 9.95 µM | 5.87 µM | 7.93 µM |  |  | COc1cc(-c2cc(-c3ccccc3)nc(-c3ccccc3)n2)cc(OC)c1OC |  |  |  | 
10 | 7.98 µM | > 25 µM | 6.23 µM |  |  | COc1cc(-c2cc(-c3ccc(Cl)cc3)nc(-c3ccccc3)n2)cc(OC)c1OC |  |  |  | 
11 | 5.89 µM | 0.81 µM | 4.96 µM | 79.5% | 11.3% | COc1cc(-c2cc(-c3ccc(O)cc3O)nc(-c3ccccc3)n2)cc(OC)c1OC | 0.6% | 28.7% | 35.2% | 35.4%
12 | 4.93 µM | 3.24 µM | 4.73 µM | 8.1% | 78.5% | COc1cc(-c2cc(-c3cccc4ccccc34)nc(-c3ccccc3)n2)cc(OC)c1OC | 0.3% | 23.7% | 49.6% | 26.4%
13 | 4.78 µM | 3.39 µM | 4.23 µM | 88.8% | 5.6% | COc1ccc(-c2cc(-c3cc(OC)c(OC)c(OC)c3)nc(-c3ccccc3)n2)cc1 | 0.9% | 28.3% | 48.3% | 22.5%
14 | 4.32 µM | > 25 µM | 3.17 µM |  |  | COc1cc(-c2cc(-c3ccc(Br)cc3)nc(-c3ccccc3)n2)cc(OC)c1OC |  |  |  | 
